ChEMBL document CHEMBL4513216, “Probing the Open Global Health Chemical Diversity Library for Multistage-Active Starting Points for Next-Generation Antimalarials” (ACS Infect Dis, 2020)

Test: Toxicity liver stage against HepG2, at 10uM
Format: cell-based
Parameters: test concentration 10 uM, cell line HepG2-A16-CD81EGFP
Conditions: human, HepG2-A16-CD81EGFP cells; read-out: INHIBITION
Outline: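 Uninfected HepG2-A16-CD81EGFP cells, 3 × 10^3 per well, 1536-well, plated on prespotted compound at 10 μM final, parasite-free screening media added to match infected plates; puromycin 10 μM positive, DMSO 0.5% negative; run in parallel with 48 h PbLuc assay at 37 °C, 5% CO2; viability by CellTiter-Glo luminescence, normalized to controls.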

Structure (SMILES)	cytotoxicity at 10 µM
COCCCNC(=O)c1cc(-c2cnc(N3CCOCC3)nc2)cn1C	-69.8%
CCCc1n[nH]c(C2CN(Cc3nnc(C4CC4)o3)CCO2)n1 (centres undefined)	-20.2%
CNC(=O)c1ccc(CN(C(C)C)C(C)C)o1	-1.88%
CCOc1ncnc2c1CCN(C(=O)c1cnccn1)CC2	-6.13%
CC(NC(=O)COc1ccccc1C(=O)O)c1ccc(F)cc1 (centres undefined)	-1.11%
COC[C@]1(O)CCN(c2cc(OC)ncn2)CC1(C)C	5.66%
CN(C)CCN1C(=O)CCCC12CCCN(Cc1ccc[nH]1)C2 (centres undefined)	-10.1%
CC(C)c1noc(CN(Cc2ccccc2F)C2CC2)n1	-7.96%
CCNCCc1nc2cc(F)ccc2[nH]1	5.18%
CCc1csc(CNc2cc(C)nc(-c3cccnc3)n2)n1	4.83%
CCN(Cc1csc(CS(C)(=O)=O)n1)c1cccc(CO)c1	-10%
COCC(C)(C#N)NC(=O)COc1ccccc1 (centres undefined)	7.51%
O=C(CNC(=O)Nc1c(F)cccc1Oc1ccccc1)NC1CC1	6.45%
CCn1ncnc1CN1CCC(CNC(=O)c2ccccc2C#N)C1 (centres undefined)	13.2%
COc1ccccc1OCc1cc(C(=O)N2[C@H](C)CC[C@@H]2C)n[nH]1	-2.01%
Cc1cccc2nc(CN3CCCC(C)C3)cc(=O)n12 (centres undefined)	2.46%
O=c1[nH]c2csnc2c(=O)n1Cc1ccc(Br)cc1	5.41%
Cc1nnc(Cn2cc(I)cc(C)c2=O)o1	0.0894%
COc1ccccc1OCCCc1cccc(C#N)n1	-5.62%
CC(NC(N)=O)C(=O)NCc1ccc(Br)c(F)c1 (centres undefined)	7.97%
Cc1cccc(NC(=O)CNC(=O)Cn2ncc(Cl)c(Cl)c2=O)c1C	12.7%
COc1cc(NC(=O)N(C)Cc2ccc(Br)o2)ncn1	-4.12%
COCc1nc2ncc3c(=O)n(-c4ccccc4OC)ccc3n2n1	-8.17%

Structure (SMILES)	cytotoxicity at 10 µM
CCNC(=O)NC(C)c1nc(-c2ccc(Br)cc2)no1 (centres undefined)	14.7%
O=C(CCNS(=O)(=O)c1ccc(F)cc1)NCc1ccoc1	-6.08%
CNC(=O)CS(=O)(=O)C1CCN(S(=O)(=O)C2CC2)CC1	-16.7%
Cc1ccc2c(c1)C(NCc1ccccn1)CC2 (centres undefined)	5.47%
O=C(c1cc(C2CCCN(Cc3ccccn3)C2)no1)N1CCCC1 (centres undefined)	-18.9%
O=C1CC(N(C(=O)CCc2c[nH]c3ccccc23)C2CC2)C(=O)N1 (centres undefined)	0.247%
CCCNC(=O)C[S+]([O-])Cc1csc(C2CCCCC2)n1 (centres undefined)	-48.2%
CC(C)n1nc2c(cc1=O)CN(CCOc1cccc(C#N)c1)CC2	13.6%
O=C(c1ccccn1)N1CCCC(c2nccn2Cc2ccncc2)C1 (centres undefined)	-14.1%
Cn1ccc2c(-c3ccc(NCCO)nn3)ccnc21	-5.56%
Cc1nccc(-c2cccc(NCC(=O)N3CCCCCCC3)c2)n1	-0.513%
COCCN1CCCC2(CCN(c3ncc(Cl)cc3Cl)C2)C1=O (centres undefined)	9.44%
CCO[C@H]1CN(C)C[C@@H]1NC(=O)c1cc(C)nc2ccc(C)cc12	4.15%
COc1ccsc1C(=O)N1CCCC1c1c(C)nn(C)c1OC (centres undefined)	-0.561%
Cc1ccc(-c2noc(CN3CCc4cncnc4C3)n2)cc1	1.04%
CN(C)c1ccc(CNCc2ccc(N3CCOCC3)cc2)cn1	7.17%
Clc1cc(Cl)cc(CN2CCC(NCc3cc[nH]n3)CC2)c1	11.1%
COCCO[C@H]1CCN(Cc2cccs2)[C@H]1Cc1cccnc1	-2.23%
COc1ccc(CN2CCCC2)cc1Oc1cccc(C#N)n1	7.01%
COC(=O)CCN1CCCC1c1ccccc1Cl (centres undefined)	19.6%
COc1cc(C)c(C(C)Nc2ncc(C(N)=O)cc2Cl)cc1OC (centres undefined)	2.76%
CCn1nnnc1-c1cccc(NC(=O)CCn2cc(C)cn2)c1	1.66%
O=c1occ(CN2CCSCC2)c(O)c1CN1CCCC1	-7.03%

Structure (SMILES)	cytotoxicity at 10 µM
CCN(CC)c1ccc(NS(=O)(=O)c2cnn(C(C)C)c2)cn1	5.02%
O=C1CCC2(CCC(NCc3cccnc3)CC2)N1Cc1ccccc1 (centres undefined)	-2.04%
O=C(CCNC(=O)c1ccccc1)Nc1ccncc1	-2.36%
CN(CCCc1cc(-c2ccc(F)cc2)n(C)n1)CC(N)=O	-8.71%
Cc1csc2cc(C(=O)NC3CC3)cnc12	-0.697%
O=C(Cc1ccc2c(c1)CCCC2)N[C@@H]1CC[C@@H](n2ccnc2)[C@@H]1O	-5.69%
CCCc1nnc2sc(C3CCN(CCOC)CC3)nn12	6.76%
CC(=O)NC1CCCN(C(=O)CCc2cccnc2)C1 (centres undefined)	19.8%
COC(=O)c1ccc(-c2ccc(/C=C3\C(=O)NC(=N)N3C)o2)cc1	-66.3%
COc1cccc(C(=O)Nc2cc(CC(C)C)nn2C)c1	-9.42%
CSC1(CNC(=O)CCc2ccc(Cl)s2)CCOCC1	6.45%
CN1CCN(C2CCCC2)C(CCO)C1 (centres undefined)	0.456%
NCCN1C(=O)CC[C@H]2CN(Cc3ccc4occc4c3)CC[C@H]21	-1.14%
Cc1cccc(NC(=O)NC2CCN(C3CCOC3)CC2)c1 (centres undefined)	4.24%
CC(C)N1CCC(c2cnc(-c3cncnc3)cn2)CC1	2.55%
CC(=O)N[C@@H]1CN(C2CCN(c3cccc(Cl)c3)CC2)C[C@H]1C(C)C	1.6%
Cn1nccc1CNC(=O)CCn1nc(C(F)(F)F)cc1C1CC1	-8.74%
CN(C)C(CNS(=O)(=O)c1ccc(F)cc1F)c1cccn1C (centres undefined)	-13.9%
CC(C(=O)NCCOc1ccc(F)cc1)n1cncn1 (centres undefined)	-1.46%
COc1ccnc(N(C)Cc2ccco2)n1	14%
Cn1ccc(CN2CCCC2c2ccc3c(c2)OCCCO3)cc1=O (centres undefined)	-4.2%
CC(C)N(C)Cc1cnc2n1CCN(C(=O)Cc1cccs1)C2C (centres undefined)	7.86%
Cc1cc(CN(C)C(=O)NCc2ccnc(SC(C)(C)C)c2)no1	10.4%

Structure (SMILES)	cytotoxicity at 10 µM
CC[C@@H](CO)NC(=O)c1cccc(CCC(C)(C)O)c1	-3.33%
CC(CNC(=O)N1CCS(=O)(=O)CC1)Cc1cccs1 (centres undefined)	-9.47%
CCN(C(=O)c1ccc2c(c1)OCO2)C1CC(=O)NC1=O (centres undefined)	-3.04%
COC(=O)CN(C)C1CCc2ccccc21 (centres undefined)	-7.59%
Cc1nc(CN(C)S(=O)(=O)c2ccccc2Br)no1	6.2%
COc1c(C2CCCN2CCOc2ccccc2C#N)c(C)nn1C (centres undefined)	2.59%
Cc1cnc(N2C(=O)CSC2c2ccc(N(C)C)cc2)s1 (centres undefined)	6.07%
CCCc1noc(CCCC(=O)N2CCCC2c2cnn(C)c2)n1 (centres undefined)	6.32%
COc1ccccc1N(C)Cc1nc2c(cnn2C)c(=O)[nH]1	-8.48%
O=C1NCCN(C(=O)CCN2CCCO2)C1c1cccc(F)c1 (centres undefined)	5.47%
CC1COc2ccccc2N1C(=O)CCc1cscn1 (centres undefined)	1.88%
Cn1cc(C(=O)NCCc2ccc(OC3CCCC3)cc2)ccc1=O	-2.51%
CN(Cc1nnc2ccccn12)C(=O)CC1CCCCC1	13.7%
CCS(=O)(=O)N1C[C@H]2CN(Cc3cccc(C)c3)C(=O)[C@H]2C1	2.9%
O=C1CSC(c2ccc(F)c(Cl)c2)c2c(n(C3CCOCC3)[nH]c2=O)N1 (centres undefined)	3.4%
COC(=O)Cn1c(=O)[nH]c2cn(-c3ccc(C)cc3)c(=O)n21	0.413%
OC[C@H]1CN(Cc2c(Cl)cccc2Cl)C[C@H]1CN1CCCCC1	-140%
c1c(CN2CCOCC2)nc2n1CCN(C1CCOCC1)C2	0.997%
CCc1nc(CC(=O)N2CCCCC2Cn2cccn2)cs1 (centres undefined)	-17.6%
N#Cc1cccc(CN2Cc3nccn3CC(COCC3CC3)C2)c1 (centres undefined)	-127%
Cc1ccc(NC2CCN(C(=O)COc3ccccc3)CC2)nn1	-3.25%
COc1cc2c(cc1-c1nc3c(cnn3C(C)C(C)C)[nH]1)OCO2 (centres undefined)	8.61%
CCCn1ncc(C2CC(=O)NCc3nc4cc(C)ccn4c32)c1C (centres undefined)	-3.21%

Structure (SMILES)	cytotoxicity at 10 µM
O=C1C[C@H]2[C@@H](CCN2C(=O)c2ccoc2)N1CCN1CCOCC1	-5.26%
Oc1ccccc1CN1CCCCCC1c1cccs1 (centres undefined)	-3.2%
CNC(=O)C1(Cc2cc(C(C)C)no2)CCN(Cc2ccccn2)C1 (centres undefined)	6.24%
Cc1noc(CSc2ccc(C(F)(F)F)cn2)n1	-12.5%
CCc1ccc(C2COCCN2C(=O)Nc2ccc(C#N)cc2)o1 (centres undefined)	-0.0554%
CC(=O)OCC1CCCCN1C(=O)c1ccc(Cn2ccnc2)o1 (centres undefined)	-54.5%
Cc1csc(N2CCN(C(=O)CCc3ccccn3)CC2)n1	-4.27%
CNC(=O)c1ccc(C(=O)N2CCCC(n3ccnc3C)C2)cn1 (centres undefined)	-0.248%
CCOCC(=O)NCC(C)(O)c1cc(C)oc1C (centres undefined)	1.85%
COc1ccccc1CNC(=O)CS(=O)(=O)Cc1ccccc1	3.26%
COCC(=O)N1CCc2nc(C(=O)N(C)C)sc2CC1	15.5%
CC(NC(=O)NCCOc1ccc(Cl)cc1)c1nncn1C (centres undefined)	-8.47%
COc1cc(C(=O)N(Cc2ccco2)C2CC2)cc(OC)c1OC	4.53%
Cn1ccnc1CN1CCCN(C(=O)c2ccc(Cl)o2)CC1	-7.03%
O=C(CCc1ccc(F)cc1)NS(=O)(=O)c1ccc2c(c1)OCCO2	-12.8%
CC(C)c1nc(CN2CCCN(c3nccs3)CC2)no1	-11.5%
CC(C)(O)CN1CCN(C(=O)c2cccn2Cc2cccnc2)CC1	-0.787%
c1cc(CN2CCC3(CC2)COC(COCC2CC2)C3)co1 (centres undefined)	-4.19%
CCOCC1CN(Cc2cnn(C)c2)Cc2ncn(CC3CC3)c21 (centres undefined)	2.21%
O[C@H]1[C@H](n2cc(-c3cncnc3)nn2)c2ccccc2C12CCNCC2	-1.39%
Cc1cc(C)n(CCN2CCN(C(=O)c3cc4ccccc4o3)CC2)n1	-3.97%
COc1ccc(Oc2ncccc2F)cc1CN1CCCC1	2.09%
